Series [1] is described as follows: Selectivity index, ratio of EC50 for human MRC5 cells to EC50 for antitrypanosomal activity against Trypanosoma brucei rhodesiense. It is filed as toxicity. The following applies: read-out: Ratio EC50. Summed up:
(§1)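 Selectivity index is the MRC-5 EC₅₀ divided by the parasite EC₅₀.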

For series [2], the system named is Trypanosoma brucei rhodesiense. As to the kind of experiment: Antitrypanosomal activity against Trypanosoma brucei rhodesiense assessed as parasite growth inhibition. The format is functional, organism-based.
Series [3] in a line: Selectivity index, ratio of EC50 for cytotoxicity against mouse primary macrophage to EC50 for antileishmanial activity against Leishmania infantum MHOM/MA(BE)/67 infected in mouse primary peritoneal macrophages. It is filed as toxicity. The note with it: read-out: Ratio EC50.
A short description of series [4]: Selectivity index, ratio of EC50 for cytotoxicity against human MRC5 cells to EC50 for antitrypanosomal activity against Trypanosoma cruzi Tulahuen CL2 infected in human MRC5 cells. The note with it: read-out: Ratio EC50. It is filed as toxicity, cell-based. The method in brief: as §1
Another series deals with Trypanosoma cruzi. As to the kind of experiment: Antitrypanosomal activity against Trypanosoma cruzi Tulahuen CL2 infected in human MRC5 cells assessed as inhibition of parasite growth incubated for 7 days by chlorophenol red-fl-D-galactopyranoside based spectrophotometric analysis. The following applies: Tulahuen CL2, MRC5, 168 h. It is filed as functional, organism-based. Summed up:
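T. cruzi Tulahuen CL2 β-galactosidase strain was maintained on MRC-5_SV2 cells. Wells held 4×10³ cells plus 4×10⁴ parasites with a 10-point 4-fold compound series, final DMSO <1%. After 7 days at 37 °C, 5% CO₂, substrate was added and absorbance read at 540 nm after 4 h at 37 °C. IC₅₀ was taken from % reduction versus infected and uninfected controls.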

The test system of a further series is MRC5. The experiment in a line: Cytotoxicity against human MRC5 cells assessed as reduction in cell viability after 3 days by resazurin dye based fluorimetric analysis. The following applies: MRC5, 72 h. Summed up: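 MRC-5_SV2 cells, 1.5×10⁵ cells/mL in MEM with Earl's salts, L-glutamine, NaHCO₃ and 5% inactivated FCS, were exposed 3 days at 37 °C, 5% CO₂ to a 10-point 4-fold dilution series, final DMSO <1%. Resazurin was added for 4 h, fluorescence read at ex 550/em 590 nm, and IC₅₀ derived versus untreated and medium controls.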

Series [5] is described as follows: Selectivity index, ratio of EC50 for human MRC5 cells to EC50 for antitrypanosomal activity against Trypanosoma brucei brucei. It is filed as toxicity. The note with it: read-out: Ratio EC50. Summed up:
as §1

The next series has as its system Macrophage. The experiment in a line: Cytotoxicity against mouse primary macrophage cells assessed as reduction in cell viability. The format is cell-based. The method in brief:
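Macrophage toxicity was scored microscopically within the L. infantum assays, using cell detachment, lysis and granulation. At least 500 cells over adjacent fields were scored semi-quantitatively, and CC₅₀ was taken from % reduction in normal cells versus untreated controls.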

Series [6] concerns Trypanosoma brucei brucei. The experiment in a line: Antitrypanosomal activity against Trypanosoma brucei brucei assessed as parasite growth inhibition. It is filed as functional, organism-based.
A further series relates to Leishmania infantum. The experiment in a line: Antileishmanial activity against Leishmania infantum MHOM/MA(BE)/67 infected in mouse primary peritoneal macrophages treated 2 hrs post-infection and incubated for 5 days by Giemsa staining based microscopic analysis. It is filed as functional, organism-based. The note with it: MHOM/MA(BE)/67, Peritoneal macrophage. Summed up:
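Peritoneal macrophages from mice, harvested 2 days after 2% potato starch stimulation, infected after 48 h with L. infantum in supplemented RPMI-1640 with 5% FCS. Compounds were added 2 h post-infection as a 10-point 4-fold dilution series, final DMSO <1%, and incubated 5 days at 37 °C, 5% CO₂. Amastigotes per macrophage were counted after 10% Giemsa staining, and IC₅₀ was taken from % reduction versus untreated-infected controls.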

Broadly, the EC50 is the midpoint of the concentration-response curve. For `Nc1ncnc2c1c(-c1ccc(F)cc1)cn2[C@@H]1O[C@H](CO)[C@H](F)[C@H]1O`, the selectivity ratio in series [1] is > 5; in series [3] it was 1; in series [4], > 44; in [5], > 4. For the same compound, the EC50 in [2] is 14.1 µM; in the series with Trypanosoma cruzi, 1.45 µM; in the series on MRC5, > 64 µM; with Macrophage, 32 µM; in series [6], 16.2 µM; in the series with Leishmania infantum, 22.6 µM.

As for `Cc1cc(-c2cn([C@@H]3O[C@H](CO)[C@H](F)[C@H]3O)c3ncnc(N)c23)ccc1Cl`, the selectivity ratio stood at 6 in series [1], 1 in [3], 28 in series [4] and 3 in [5]. Moreover, the concentration for a half-maximal effect (EC50) in series [2] came out at 3.61 µM; in the series on Trypanosoma cruzi it was 0.75 µM; in the series with MRC5 it was 20.9 µM; in the series on Macrophage, 8 µM; in series [6] it was 7.23 µM; in the series on Leishmania infantum, 5.34 µM.

With `Nc1ncnc2c1c(-c1ccc(Cl)c(F)c1)cn2[C@@H]1O[C@H](CO)[C@H](F)[C@H]1O`, the selectivity ratio in [1] is 13; in [3] it was 1; in series [4] it was 44; in [5], 4. In addition, the half-maximal effective concentration (EC50) was 1.43 µM in series [2]; 0.42 µM with Trypanosoma cruzi; 18.6 µM in the series on MRC5; 8 µM in the series with Macrophage; 4.22 µM in [6]; 5.95 µM in the series on Leishmania infantum.

Source of the values: ChEMBL document CHEMBL4813968, “Synthesis and evaluation of 3'-fluorinated 7-deazapurine nucleosides as antikinetoplastid agents” (Eur J Med Chem, 2021).
